In ChEMBL document CHEMBL1641437, “New furin inhibitors based on weakly basic amidinohydrazones” (Bioorg Med Chem Lett, 2011):

Assays:
[1] = molecular target: Prothrombin (Homo sapiens, UniProt P00734); experiment: Inhibition of thrombin
[2] = molecular target: Plasminogen (Homo sapiens, UniProt P00747); experiment: Inhibition of plasmin
[3] = molecular target: Furin (Homo sapiens, UniProt P09958); experiment: Inhibition of human recombinant furin by fluorescence plate reader analysis
Outline: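 Recombinant human furin, 0.95 nM, with fluorogenic pyroGlu-Arg-Thr-Lys-Arg-AMC at 5, 20 and 50 substrate concentrations, in 100 mM HEPES pH 7.0 with 0.2% Triton X-100, 2 mM CaCl2, 0.02% sodium azide, 1 mg/mL BSA; room temperature. AMC release read by fluorescence (ex 380, em 460 nm); Ki obtained by Dixon plot.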

[4] = molecular target: Coagulation factor X (Homo sapiens, UniProt P00742); experiment: Inhibition of factor 10a
Coagulation factor X, sequence (P00742 41-179 limits assumed): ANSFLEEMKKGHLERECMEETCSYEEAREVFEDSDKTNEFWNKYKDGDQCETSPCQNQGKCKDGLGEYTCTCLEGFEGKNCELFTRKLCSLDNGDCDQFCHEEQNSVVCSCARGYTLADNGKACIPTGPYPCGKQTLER
Coagulation factor X, sequence (P00742 235-488 limits assumed): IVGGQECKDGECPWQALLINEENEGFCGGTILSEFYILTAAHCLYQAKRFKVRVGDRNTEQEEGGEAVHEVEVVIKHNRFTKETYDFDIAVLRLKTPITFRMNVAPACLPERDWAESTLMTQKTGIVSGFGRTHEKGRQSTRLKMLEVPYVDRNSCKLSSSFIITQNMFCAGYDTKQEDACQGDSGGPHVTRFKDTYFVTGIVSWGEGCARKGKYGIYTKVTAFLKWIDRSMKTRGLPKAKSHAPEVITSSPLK

[5] = Inhibition of trypsin
[6] = molecular target: T1, Subtilisin Carlsberg (Bacillus licheniformis) (UniProt P00780); experiment: Inhibition of Bacillus licheniformis subtilisin at 100 uM relative to control
T1 sequence (whole entry): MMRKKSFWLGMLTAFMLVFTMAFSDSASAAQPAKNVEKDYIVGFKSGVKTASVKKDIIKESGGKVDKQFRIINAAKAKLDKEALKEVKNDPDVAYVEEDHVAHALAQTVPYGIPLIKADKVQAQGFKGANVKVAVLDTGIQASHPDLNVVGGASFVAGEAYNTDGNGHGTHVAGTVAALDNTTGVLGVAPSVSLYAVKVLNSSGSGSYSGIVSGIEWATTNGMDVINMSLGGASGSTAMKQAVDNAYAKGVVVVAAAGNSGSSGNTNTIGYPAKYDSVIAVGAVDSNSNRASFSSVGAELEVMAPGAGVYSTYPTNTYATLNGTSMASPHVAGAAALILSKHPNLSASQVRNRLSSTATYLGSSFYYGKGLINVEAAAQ

Plasminogen, sequence (P00747 97-580 limits assumed): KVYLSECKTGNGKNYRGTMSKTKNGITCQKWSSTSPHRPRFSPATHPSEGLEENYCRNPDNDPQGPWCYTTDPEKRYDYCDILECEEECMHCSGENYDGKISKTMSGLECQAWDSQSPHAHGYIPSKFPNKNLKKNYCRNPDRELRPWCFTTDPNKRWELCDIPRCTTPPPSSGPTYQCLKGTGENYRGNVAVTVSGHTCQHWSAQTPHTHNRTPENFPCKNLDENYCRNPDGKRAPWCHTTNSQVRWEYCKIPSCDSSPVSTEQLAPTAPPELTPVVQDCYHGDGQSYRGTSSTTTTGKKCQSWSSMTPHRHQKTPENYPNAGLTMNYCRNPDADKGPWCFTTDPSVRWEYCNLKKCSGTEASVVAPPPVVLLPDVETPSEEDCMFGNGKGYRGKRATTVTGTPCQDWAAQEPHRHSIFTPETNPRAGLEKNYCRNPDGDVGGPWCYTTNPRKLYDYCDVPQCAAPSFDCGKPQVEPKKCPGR
Plasminogen, sequence (P00747 581-810 limits assumed): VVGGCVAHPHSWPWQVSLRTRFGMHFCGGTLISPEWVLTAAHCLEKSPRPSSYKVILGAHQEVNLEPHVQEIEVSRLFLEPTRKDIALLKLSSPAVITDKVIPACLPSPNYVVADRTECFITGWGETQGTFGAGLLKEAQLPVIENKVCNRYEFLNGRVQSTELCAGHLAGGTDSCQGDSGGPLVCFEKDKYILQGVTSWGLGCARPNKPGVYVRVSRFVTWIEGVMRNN
Furin, sequence (P09958 whole entry): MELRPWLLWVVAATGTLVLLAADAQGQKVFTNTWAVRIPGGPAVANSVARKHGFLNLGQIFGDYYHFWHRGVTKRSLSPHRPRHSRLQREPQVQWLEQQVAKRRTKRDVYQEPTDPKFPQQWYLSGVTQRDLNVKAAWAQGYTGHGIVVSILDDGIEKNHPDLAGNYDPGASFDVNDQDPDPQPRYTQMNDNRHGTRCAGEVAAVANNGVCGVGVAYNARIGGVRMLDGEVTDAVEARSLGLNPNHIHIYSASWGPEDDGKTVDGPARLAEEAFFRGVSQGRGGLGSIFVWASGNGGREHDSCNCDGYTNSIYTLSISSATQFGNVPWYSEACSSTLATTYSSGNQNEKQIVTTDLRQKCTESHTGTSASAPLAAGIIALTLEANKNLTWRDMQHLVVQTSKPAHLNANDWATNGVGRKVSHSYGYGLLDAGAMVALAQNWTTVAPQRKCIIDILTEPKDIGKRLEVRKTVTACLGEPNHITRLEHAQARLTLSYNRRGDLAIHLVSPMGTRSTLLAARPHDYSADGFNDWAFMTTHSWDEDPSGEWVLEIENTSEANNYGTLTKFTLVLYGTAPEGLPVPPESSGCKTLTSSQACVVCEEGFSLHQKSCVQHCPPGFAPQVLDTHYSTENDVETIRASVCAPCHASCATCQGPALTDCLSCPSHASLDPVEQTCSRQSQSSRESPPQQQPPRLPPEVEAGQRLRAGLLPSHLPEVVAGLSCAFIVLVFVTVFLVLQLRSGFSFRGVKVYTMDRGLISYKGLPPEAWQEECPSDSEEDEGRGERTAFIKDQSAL

Row | Structure (SMILES) | Ki [1] | Ki [2] | Ki [3] | Ki [4] | Ki [5] | inhibition [6]
1 | C/C(=N\NC(=N)N)c1cc(NC(=O)CCCCNC(=N)N)cc(/C(C)=N/NC(=N)N)c1 | 1000 µM | 1000 µM | 1.04 µM | 1000 µM | 23 µM | 
2 | C/C(=N\NC(=N)N)c1cc(NC(=O)CCCNC(=N)N)cc(/C(C)=N/NC(=N)N)c1 | 800 µM | 1000 µM | 0.46 µM | 16 µM | 2.8 µM | 7.9%
3 | C/C(=N\NC(=N)N)c1ccc(Oc2ccc(/C(C)=N/NC(=N)N)cc2)cc1 |  |  | 44 µM |  |  | 
4 | C/C(=N\NC(=N)N)c1cc(NC(=O)CCCCCNC(=N)N)cc(/C(C)=N/NC(=N)N)c1 | 1000 µM | 1000 µM | 1.42 µM | 1000 µM | 110 µM | 
5 | C/C(=N\NC(=N)N)c1cc(NC(=O)[C@H](N)CCCNC(=N)N)cc(/C(C)=N/NC(=N)N)c1 | 1000 µM | 1000 µM | 1.13 µM | 1000 µM | 68 µM | 
6 | C/C(=N/NC(=N)N)c1cc(NC(=O)CC(=O)Nc2cc(/C(C)=N/NC(=N)N)cc(/C(C)=N/NC(=N)N)c2)cc(/C(C)=N/NC(=N)N)c1 |  |  | 1.13 µM |  |  | 7.7%
7 | C/C(=N\NC(=N)N)c1cccc(/C(C)=N/NC(=N)N)c1 |  |  | 4.78 µM |  |  | 0%
8 | C/C(=N\NC(=N)N)c1ccccc1 |  |  | 273 µM |  |  | 
9 | C/C(=N\NC(=N)N)c1cc(NS(=O)(=O)c2ccccc2)cc(/C(C)=N/NC(=N)N)c1 | 32 µM | 400 µM | 1.55 µM | 80 µM | 59 µM | 
10 | NC(N)=NNC(=O)c1ccc(C(=O)NN=C(N)N)cc1 | 1000 µM |  | 173 µM |  |  | 
11 | N=C(N)NNC(=O)c1ccccc1 |  |  | 376 µM |  |  | 
12 | C/C(=N/NC(=N)N)c1cc(NC(=O)COc2ccccc2)cc(/C(C)=N/NC(=N)N)c1 |  |  | 5.61 µM |  |  | 
13 | C/C(=N\NC(=N)N)c1cc(NC(=O)CCCN)cc(/C(C)=N/NC(=N)N)c1 | 1000 µM | 110 µM | 1.2 µM | 1000 µM | 12 µM | 
14 | C/C(=N/NC(=N)N)c1cc(OCC(=O)Nc2ccccc2)cc(/C(C)=N\NC(=N)N)c1 |  |  | 1.35 µM |  |  | 
15 | C/C(=N\NC(=N)N)c1cc(N)cc(/C(C)=N/NC(=N)N)c1 |  |  | 1.82 µM |  |  | 
16 | C/C(=N/NC(=N)N)c1cc(OCC(=O)Nc2cc(/C(C)=N\NC(=N)N)cc(/C(C)=N/NC(=N)N)c2)cc(/C(C)=N\NC(=N)N)c1 | 0.86 µM |  | 0.58 µM |  |  | 
17 | N=C(N)N/N=C/c1ccc(/C=N/NC(=N)N)cc1 | 68 µM |  | 1.47 µM |  |  | 0%
18 | N=C(N)NNC(=O)c1cccc(C(=O)NNC(=N)N)c1 |  |  | 27.9 µM |  |  | 
19 | N=C(N)N/N=C/c1ccccc1 |  |  | > 500 µM |  |  | 
20 | N=C(N)N/N=C/c1cccc(/C=N/NC(=N)N)c1 |  |  | 11.5 µM |  |  | 4.4%
21 | C/C(=N/NC(=N)N)c1cc(NC(=O)COc2ccc(/C(C)=N/NC(=N)N)cc2)cc(/C(C)=N/NC(=N)N)c1 |  |  | 1.94 µM |  |  | 
22 | C/C(=N\NC(=N)N)c1ccc(/C(C)=N/NC(=N)N)cc1 | 786 µM |  | 1.84 µM |  |  | 7.9%
23 | C/C(=N/NC(=N)N)c1cccc(OCC(=O)Nc2cc(/C(C)=N\NC(=N)N)cc(/C(C)=N/NC(=N)N)c2)c1 |  |  | 1.46 µM |  |  | 
24 | N=C(N)N/N=C1\C/C(=N\NC(=N)N)c2ccccc21 |  |  | 17.3 µM |  |  | 
